Screens from PubChem BioAssay.
Apaf1 inhib = inhibitors of human Apaf-1 apoptosome, primary screen, biochemical, DEVD-Rh110 fluorescence, uHTS; 0.71% of 330,000 active; inhibition, % at 20 µM; reconstituted apoptosome caspase-3 activity; active = inhibition of at least 40% at 20 µM
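Material: biochemical Apaf-1 apoptosome reconstitution. Medium: Hepes buffer, pH 7.5. Also added: cytochrome c activation, bis-DEVD rhodamine 110 substrate. Timing: 30 min compound preincubation, 50 min activation, room temperature. Measured by: rhodamine 110 fluorescence at Ex 480/Em 540 nm.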
PAFAH1B3 inh = PAFAH1B3 enzyme inhibitors, primary screen, biochemical, fluorescence polarization, human; Platelet-activating factor acetylhydrolase IB subunit alpha1 (Homo sapiens), Q15102; recombinant PAFAH1B3, FP-rhodamine probe; inhibition, % at 3.39 µM; 0.28% of 340,000 active; AID 492972, 2010;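 active = inhibition above the screen-wide average of all tested compounds plus 3 SD, cut at about 25% in these data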
Target sequence (Q15102 whole entry, looked up): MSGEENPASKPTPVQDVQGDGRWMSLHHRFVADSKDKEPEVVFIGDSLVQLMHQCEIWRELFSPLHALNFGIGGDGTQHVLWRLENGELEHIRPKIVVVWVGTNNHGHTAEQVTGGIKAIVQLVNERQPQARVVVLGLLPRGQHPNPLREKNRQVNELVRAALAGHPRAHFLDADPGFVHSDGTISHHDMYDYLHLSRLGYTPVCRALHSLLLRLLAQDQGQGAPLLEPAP
TDP2 absorb = human TDP2 enzyme inhibitors, primary screen, biochemical, epi absorbance, recombinant enzyme | T5PNP hydrolysis, p-nitrophenol absorbance 415 nm | inhibition, % at 12.8 µM | 0.34% of 370,000 active;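 active = inhibition above the mean of all tested compounds plus 3 SD, set per campaign, cut at about 25% in these data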
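Read-out basis: percent inhibition. System: recombinant human TDP2. Buffer or medium: Mg2+-containing Tris-HCl buffer, pH 7.5. Repeats: single replicate. Timing: reaction 2 h, 37 °C. Benchmarks: high control without enzyme, low control DMSO plus TDP2. Probe or stimulus: 5 mM T5PNP. Doses: 12.8 µM only. Measured by: epi absorbance of p-nitrophenol freed from T5PNP by hydrolysis.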
PAFAH1B2 FP inh = PAFAH1B2 enzyme inhibitors, primary screen, biochemical, fluorescence polarization, human | Platelet-activating factor acetylhydrolase IB subunit alpha2 (Homo sapiens), P68402 | recombinant PAFAH1B2, FP-rhodamine activity probe | inhibition, % at 3.39 µM | 1.2% of 340,000 active;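 active = inhibition above the mean of all tested compounds plus 3 SD, cut at about 24% in these data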
Target sequence (P68402 whole entry, looked up): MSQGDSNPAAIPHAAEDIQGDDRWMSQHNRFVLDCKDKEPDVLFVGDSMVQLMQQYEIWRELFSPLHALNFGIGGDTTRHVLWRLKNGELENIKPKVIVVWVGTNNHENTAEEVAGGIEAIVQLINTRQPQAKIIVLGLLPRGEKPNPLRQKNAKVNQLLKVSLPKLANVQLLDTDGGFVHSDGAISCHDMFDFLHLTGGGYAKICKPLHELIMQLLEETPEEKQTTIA
PAFAH2 FP inh = PAFAH2 enzyme inhibitors, primary screen, biochemical, fluorescence polarization, human; Platelet-activating factor acetylhydrolase 2, cytoplasmic (Homo sapiens), Q99487; recombinant PAFAH2, FP-rhodamine activity probe; inhibition, % at 3.39 µM; 0.99% of 340,000 active; AID 492956, 2010;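 active = inhibition above the mean over all tested compounds plus 3 SD, cut at about 30% in these data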;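 also: inhibitors block probe labeling of enzyme so polarization drops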
Numbers stand for hits; - = inactive; . = no result given. The list is not random: actives were taken first. Their share in the collection is about 2.3%.

SMILES | Apaf1 inhib | PAFAH1B3 inh | TDP2 absorb | PAFAH1B2 FP inh | PAFAH2 FP inh
C(=N\n1cnnc1)/c1cccc(OCCOc2ccccc2)c1 | - | - | - | 28 | -
COc1ccc(CNC(=O)O[C@H]2CC[C@@]34CCCN3C(=O)CCC[C@H]4[C@H]2C)cc1OC | . | . | - | . | .
COc1cccc(NC(=O)c2cc(C(=O)Nc3cccc(OC)c3)n(C)n2)c1 | 41 | - | - | - | -
COC(=O)[C@]12C[C@H](CC(=O)NCc3ccc(OC)c(OC)c3)C(=O)N(Cc3ccc4c(c3)OCO4)C1=C[C@H](C(C)C)O[C@@H]2C1CC1 | . | . | - | . | .
O=C(CSCc1ccc(Cl)cc1Cl)Nc1ccc(O)cc1C(=O)O | - | - | - | 27.6 | -
O=C(N=Nc1c(O)[nH]c2ccc(F)cc12)c1ccc(NS(=O)(=O)c2cccs2)cc1 | - | - | - | - | -
O=C(OCC(=O)N1CCCCC1)c1ccccc1SCC(=O)N1CCCCC1 | - | - | - | - | -
N#CCCN(C(=O)COC(=O)C12CC3CC(CC(O)(C3)C1)C2)c1ccc(F)cc1 | 43.3 | - | - | - | -
COC(=O)c1cc2c(c3c4cc(OC)ccc4n(S(=O)(=O)c4ccc(F)cc4)c13)C(=O)N(Cc1ccccc1)C2 | . | . | - | . | .
CCOC(=O)C1CCCN(S(=O)(=O)c2cc3[nH]c(=O)c(=O)[nH]c3cc2C)C1 (stereo not drawn) | - | - | - | 26 | -
O=C(NCCc1c[nH]c2ccccc12)OCc1cn(-c2ccc(Cl)cc2)nn1 | . | . | - | . | .
O=C(COC(=O)COc1ccc(Br)cc1)NCCC1=CCCCC1 | - | - | - | 30 | -
O=C(Oc1ccc(-c2ccccc2)cc1)N1CCOCC1 | - | - | - | - | 32.2
Cc1ccc(-n2c(SCc3cccc(F)c3)nc3ccccc3c2=O)cc1 | . | . | - | . | .
Cc1cc(Nc2ccccc2)nn1C(=O)c1ccc(Br)cc1 | - | - | - | 27 | -
CCN1/C(=C/C=C/c2oc3ccc(-c4ccccc4)cc3[n+]2CC)Oc2ccc(-c3ccccc3)cc21 | - | - | - | 26 | -
O=C(O)c1cc(NS(=O)(=O)c2ccc(F)cc2)cc(NS(=O)(=O)c2ccc(F)cc2)c1 | - | - | - | 42 | 32
O=C(O)c1ccc(NS(=O)(=O)c2ccc3c(c2)C2C=CCC2C(c2ccccc2F)N3)cc1 (stereo not drawn) | - | 41.9 | - | - | 41.0
N#Cc1c(N)sc2c1CCCCCC2 | - | - | - | 28 | -
COc1ccc(-c2nc3cc(C)c(Br)c(C)n3c2Cc2ccccc2C(F)(F)F)cc1OC | . | . | - | . | .
COc1ccc(Cn2c(NC(=O)c3ccccc3)nc(Cc3ccccc3)c2Cc2ccccc2)cc1 | . | . | - | . | .
Cc1ccc(S(=O)(=O)N2CCCCC2)cc1NC(=O)COC(=O)c1cccc(O)c1 | . | . | - | . | .
CCOC(=O)/C=C(\C)Sc1cc(=O)oc2ccccc12 | - | - | - | - | -
O=C1NN(c2ccc(Cl)c(Cl)c2)C(=O)/C1=C/c1ccc(-c2ccccc2C(=O)O)o1 | - | - | - | 26.4 | 30.4
Cc1ccc(CNC(=O)N[C@@H](Cc2ccccc2)C(=O)O)cc1 | - | - | - | 26 | -
SMILES | Apaf1 inhib | PAFAH1B3 inh | TDP2 absorb | PAFAH1B2 FP inh | PAFAH2 FP inh
COC(=O)[C@]12C[C@H](CC(=O)N3CCCCC3)C(=O)N(Cc3ccco3)C1=C[C@H](C1CCCC1)O[C@@H]2C | . | . | - | . | .
O=C(NCCCc1ccccc1)OC1CC2CC1[C@H]1CCCCN1C2 (stereo partly drawn) | . | . | - | . | .
O[C@@H](c1cc(C(F)(F)F)nc2c(C(F)(F)F)cccc12)[C@H]1CCCCN1 | 52 | - | - | - | -
Cc1cc(N2CCNC[C@@H]2C)ccc1N1CCN(Cc2ccccc2)[C@H](C)C1 | . | . | - | . | .
Cc1[nH]n(-c2ccccc2)c(=O)c1C(C[N+](=O)[O-])c1ccc(Cl)cc1 (stereo not drawn) | 88.2 | - | 27.2 | - | -
Cc1c(CNC(=O)C2CC2)c(-n2cccc2)n(Cc2ccccc2)c1C | - | - | - | - | -
C/C(=N\NC(=O)c1ccc(-c2ccccc2)cc1)C1C(=O)c2ccccc2C1=O | - | - | - | 28.6 | -
Cc1ccccc1C(=O)n1ccc2ccc(-c3ccc4ccn(Cc5ccc(C#N)cc5)c4c3)cc21 | . | . | - | . | .
